Consider one compound from ChEMBL document CHEMBL1135528, “Monocyclic human tachykinin NK-2 receptor antagonists as evolution of a potent bicyclic antagonist: QSAR and site-directed mutagenesis studies” (J Med Chem, 2002).

Assay [1] relates to T1, Substance-K receptor (Homo sapiens), P21452 [W263A].
T1 sequence (whole entry): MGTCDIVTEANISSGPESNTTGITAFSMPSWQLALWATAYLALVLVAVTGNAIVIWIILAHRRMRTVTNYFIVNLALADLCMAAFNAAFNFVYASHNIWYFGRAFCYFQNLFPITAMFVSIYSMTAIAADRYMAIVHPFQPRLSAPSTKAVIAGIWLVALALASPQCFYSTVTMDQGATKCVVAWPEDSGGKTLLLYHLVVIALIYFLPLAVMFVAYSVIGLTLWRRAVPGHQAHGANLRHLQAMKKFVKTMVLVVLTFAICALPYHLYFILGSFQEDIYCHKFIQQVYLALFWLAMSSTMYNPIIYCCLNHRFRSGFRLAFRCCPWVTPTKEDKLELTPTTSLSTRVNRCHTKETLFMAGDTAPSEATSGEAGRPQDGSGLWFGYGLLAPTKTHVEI
The experiment in a line: Binding affinity against W263A human neurokinin-2 receptor (hNK-2R) using [3H]nepadutant as a radioligand; UB is Undetectable Binding. Summed up: (§1)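 Membranes from cells stably transfected with wild-type or mutant hNK-2R, incubated with [3H]nepadutant for 60 min at 20 °C in 50 mM Tris-HCl pH 7.4 containing peptidase inhibitors, 150 mM NaCl, 5 mM MnCl2 and 1 g/L BSA. Competitors ranged 0.3 pM–10 μM. Nonspecific binding was defined with 1 mM unlabeled ligand. Bound label was collected by filtration and counted. Means from ≥3 duplicate experiments.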

The subject of assay [2] is Substance-K receptor (Homo sapiens), P21452 [Y107A]. The assay can be described thus: Binding affinity against Y107A human neurokinin-2 receptor (hNK-2R) using [3H]nepadutant as a radioligand. Summed up:
as §1

The subject of assay [3] is Substance-K receptor (Homo sapiens), P21452 [F293A]. The experiment in a line: Binding affinity against F293A human neurokinin-2 receptor (hNK-2R) using [3H]nepadutant as a radioligand. Summed up: as §1
Assay [4] relates to Substance-K receptor (Homo sapiens), P21452 [T171A]. The experiment in a line: Binding affinity against T171A human neurokinin-2 receptor (hNK-2R) using [3H]nepadutant as a radioligand; UB is undetectable binding. In short, it runs like this: as §1
Assay [5] deals with Substance-K receptor (Homo sapiens), P21452 [I202F]. The experiment in a line: Binding affinity against I202F human neurokinin-2 receptor (hNK-2R) using [3H]nepadutant as a radioligand. In short, it runs like this: as §1
The subject of assay [6] is T1, Substance-K receptor (Homo sapiens), P21452 [W263A]. The assay can be described thus: Binding affinity against W263A human neurokinin-2 receptor (hNK-2R) using [3H]SR-48,968 as a radioligand. Summed up: (§2)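 Radioligand [3H]SR48968 was incubated for 30 min at 20 °C with membranes from stably transfected wild-type or mutant hNK-2R cells, in Tris-HCl 50 mM pH 7.4 buffer with protease inhibitors, NaCl, MnCl2 and BSA. Test ligands ranged 0.3 pM–10 μM, with nonspecific binding in 1 mM unlabeled ligand. Filtration through PEI-soaked filters was followed by scintillation counting. pKi was derived by curve fitting, duplicate determinations.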

The test system of assay [7] is Substance-K receptor (Homo sapiens), P21452 [Y289T]. The experiment in a line: Binding affinity against Y289T human neurokinin-2 receptor (hNK-2R) using [3H]nepadutant as a radioligand. In short, it runs like this: as §1
In assay [8] the test system is Substance-K receptor (Homo sapiens), P21452 [N110A]. The experiment in a line: Binding affinity against N110A human neurokinin-2 receptor (hNK-2R) using [3H]nepadutant as a radioligand; UB is Undetectable Binding. In short, it runs like this: as §1
The subject of assay [9] is Substance-K receptor (Homo sapiens), P21452 [Q109A]. The experiment in a line: Binding affinity against Q109A human neurokinin-2 receptor (hNK-2R) using [3H]nepadutant as a radioligand. In short, it runs like this:
as §1

Assay [10] relates to Substance-K receptor (Homo sapiens), P21452 [S164A]. The assay can be described thus: Binding affinity against S164A human neurokinin-2 receptor (hNK-2R) using [3H]nepadutant as a radioligand. Summed up: as §1
The test system of assay [11] is T2, Substance-K receptor (Homo sapiens), P21452 [Y266F].
T2 sequence (whole entry): T1 sequence (whole entry) with A263W, Y266F

Assay [12] relates to T3, Substance-K receptor (Homo sapiens), P21452 [C167A].
T3 sequence (whole entry): T1 sequence (whole entry) with C167A, A263W
The experiment in a line: Binding affinity against C167A human neurokinin-2 receptor (hNK-2R) using [3H]SR-48,968 as a radioligand. In short, it runs like this: as §2

Assay [13] relates to Substance-K receptor (Homo sapiens), P21452 [Y289F]. The experiment in a line: Binding affinity against Y289F human neurokinin-2 receptor (hNK-2R) using [3H]nepadutant as a radioligand. Summed up: as §1

Where a chain is given by its changes, count along the chain named. Active and inactive are the calls of the source. The calls are words filed in the database; no cut-off is given here. Where a SMILES comes first, the peptide text is derived from it. Bridges are numbered along the chain shown (N, C = ends). [ ]: non-standard residue; d: D form. The star is where a group is joined. NH(β-GlcNAc) = CC(=O)N[C@@H]1[C@@H](O)[C@H](O)[C@@H](CO)O[C@H]1N*; Dap = NC[C@H](N)C(=O)O

Substance-K receptor (Homo sapiens), P21452 [I202F], sequence (P21452 whole entry I202F): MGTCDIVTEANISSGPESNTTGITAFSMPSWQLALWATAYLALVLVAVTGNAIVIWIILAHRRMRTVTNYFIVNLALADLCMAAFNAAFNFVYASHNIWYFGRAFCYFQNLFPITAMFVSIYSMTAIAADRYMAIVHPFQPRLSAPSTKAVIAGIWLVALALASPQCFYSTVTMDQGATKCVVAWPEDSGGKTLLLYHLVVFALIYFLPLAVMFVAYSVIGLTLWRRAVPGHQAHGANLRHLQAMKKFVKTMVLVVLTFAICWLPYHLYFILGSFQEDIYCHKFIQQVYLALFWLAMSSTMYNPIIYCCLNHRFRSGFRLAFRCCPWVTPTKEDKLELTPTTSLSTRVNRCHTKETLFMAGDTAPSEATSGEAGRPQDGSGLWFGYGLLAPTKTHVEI
Substance-K receptor (Homo sapiens), P21452 [Y289T], sequence (P21452 whole entry Y289T): as the sequence (P21452 whole entry I202F) above, with F202I, Y289T counted along it
Substance-K receptor (Homo sapiens), P21452 [T171A], sequence (P21452 whole entry T171A): as the sequence (P21452 whole entry I202F) above, with T171A, F202I counted along it
Substance-K receptor (Homo sapiens), P21452 [Y289F], sequence (P21452 whole entry Y289F): as the sequence (P21452 whole entry I202F) above, with F202I, Y289F counted along it
Substance-K receptor (Homo sapiens), P21452 [F293A], sequence (P21452 whole entry F293A): as the sequence (P21452 whole entry I202F) above, with F202I, F293A counted along it
Substance-K receptor (Homo sapiens), P21452 [S164A], sequence (P21452 whole entry S164A): as the sequence (P21452 whole entry I202F) above, with S164A, F202I counted along it
Substance-K receptor (Homo sapiens), P21452 [Q109A], sequence (P21452 whole entry Q109A): as the sequence (P21452 whole entry I202F) above, with Q109A, F202I counted along it
Substance-K receptor (Homo sapiens), P21452 [Y107A], sequence (P21452 whole entry Y107A): as the sequence (P21452 whole entry I202F) above, with Y107A, F202I counted along it
Substance-K receptor (Homo sapiens), P21452 [N110A], sequence (P21452 whole entry N110A): as the sequence (P21452 whole entry I202F) above, with N110A, F202I counted along it

As for `CC(=O)N[C@@H]1[C@@H](O)[C@H](O)[C@@H](CO)O[C@H]1NC(=O)C[C@@H]1NC(=O)[C@H](CC(C)C)NC(=O)[C@@H]2CNC(=O)C[C@H](NC1=O)C(=O)N[C@@H](Cc1c[nH]c3ccccc13)C(=O)N[C@@H](Cc1ccccc1)C(=O)N2` (cyclo(D(NH(β-GlcNAc))DWF[Dap]L); lactam 2-5), the UB result in assay [1], in [4] and in [8] was “inactive” in each case. Further, the KD/Ki worked out at 0.75 nM in [2]; 7.4 nM in [3]; 0.44 nM in [5]; 502 nM in assay [6]; 11.2 nM in assay [7]; 0.85 nM in [9]. The KD/Ki in assay [10] is 2.6 nM; in assay [11] it was 16.3 nM; in assay [12], > 10000 nM; in assay [13], 2.9 nM.
